MrgX1 antagonist: blocks BAM8-22 activation of human MrgX1 receptor; Q96LB2; MRGX1-HEK293 calcium flux, Fluo-4, BAM8-22 antagonism; stronger effect = lower value; B-score at 10 µM; actives 1.3% (n = 310,000);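 active means calcium-response B-score plate-corrected more than 3 library SD below zero, starting fluorescence within 5 deviations, no agonist response on first addition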;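 further: peak minus trough fluorescence over baseline after final BAM8-22 challenge near maximal dose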
Target sequence (Q96LB2 whole entry, looked up): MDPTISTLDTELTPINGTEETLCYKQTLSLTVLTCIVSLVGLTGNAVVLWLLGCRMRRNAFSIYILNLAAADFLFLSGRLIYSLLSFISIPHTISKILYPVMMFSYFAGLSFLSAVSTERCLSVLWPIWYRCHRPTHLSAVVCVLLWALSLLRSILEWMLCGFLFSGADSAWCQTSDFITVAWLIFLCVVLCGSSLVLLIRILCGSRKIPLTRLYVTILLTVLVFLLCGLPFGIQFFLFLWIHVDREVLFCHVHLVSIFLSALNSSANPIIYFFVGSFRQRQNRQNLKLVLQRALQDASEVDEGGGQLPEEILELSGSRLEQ
MrgX1 allo act: human MrgX1 positive allosteric modulation, primary screen; MrgX1-HEK293, Fluo-4 calcium flux, FDSS; stronger effect = higher value; B-score at 10 µM; actives 0.63% (n = 310,000);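 active means plate-corrected calcium response at least 3 library SD above typical, normal starting fluorescence, not activating the receptor alone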;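 further: compound read alongside a low EC10 to EC30 dose of BAM8-22 agonist; peak minus trough fluorescence over baseline measured at the second addition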
RGS4 inh: human RGS4 inhibition; P49798; HEK293 M3R/RGS4 inducible, Fluo-4 calcium flux; stronger effect = higher value; triggered by carbachol at its EC20; B-score at 10 µM; actives 0.45% (n = 310,000);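 active means B-score, a plate-corrected calcium signal, over three deviations above library mean, with baseline fluorescence within five deviations of library mean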;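 further: RGS4 expression induced by doxycycline in cells with stable M3 receptor; B-score is computed from the integrated fluorescence ratio over baseline after carbachol; higher B-score means a larger calcium signal and so more RGS4 inhibition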
Target sequence (P49798 whole entry, looked up): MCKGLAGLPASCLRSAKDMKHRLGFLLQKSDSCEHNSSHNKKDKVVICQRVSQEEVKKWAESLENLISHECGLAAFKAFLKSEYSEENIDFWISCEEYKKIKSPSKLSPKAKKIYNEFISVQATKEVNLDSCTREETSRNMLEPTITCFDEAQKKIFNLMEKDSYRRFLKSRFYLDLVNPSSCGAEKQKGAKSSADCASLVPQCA
RGS4 act: RGS4 potentiation or activation; HEK293 M3R/inducible RGS4, carbachol calcium flux Fluo4; stronger effect = lower value; B-score at 10 µM; actives 0.92% (n = 310,000); AID 463111;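 active means B-score of the integrated calcium signal more than 4 SD below the library mean, with starting fluorescence not abnormally high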;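 further: negative B-score means reduced calcium response which marks RGS4 activation or potentiation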
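test system = HEK293 cells with stable M3R and inducible RGS4 | schedule = recording 10 s baseline at 1 Hz, 100 s post-agonist | technique = Fluo4-AM (2 µM) calcium-flux fluorescence, kinetic read | measure = Agonist-evoked peak-minus-minimum fluorescence over baseline, integrated ratio, B score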
MrgX1 agonist: agonists of human MrgX1 receptor; Q96LB2; MrgX1-HEK293 cells, Fluo-4 calcium fluorescence, agonist mode; stronger effect = higher value; B-score at 10 µM; actives 0.44% (n = 310,000); AID 588627;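 active means calcium response B-score plate-corrected fluorescence ratio at least 3 library SD, with starting fluorescence B-score inside 5 SD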
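Test system: HEK293 cells stably expressing human MrgX1 receptor; amount: 15,000 cells per well; doses: compound delivered in addition one of three; times: overnight plating before 1 h dye loading; detection: Fluo-4 NW calcium-flux fluorescence, kinetic read; read-out basis: B-scored fluorescence response ratio; controls: positive and negative controls per plate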
MrgX1 ant reconf: confirmation of human MrgX1 receptor antagonists | shares compounds with MrgX1 antagonist | remaining BAM8-22 calcium response % of control (stronger effect = lower value), % at 10 µM | MrgX1-HEK293, BAM8-22 calcium flux, Fluo-4; stronger effect = lower value | AID 602420 | actives 19% (n = 2,300);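 active means remaining agonist calcium response no higher than 100% minus 3 SD of agonist-only control wells, with starting fluorescence near control levels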;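 further: agonist BAM8-22 given at a near maximal EC90 to ECmax level; peak minus minimum fluorescence divided by baseline after agonist addition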
HEK293 Ca flux: MrgX1 antagonist counter-screen hit in parental HEK293 cells; fluorescence ratio F(max-min)/F0 at 10 µM; actives 2% (n = 4,000); Fluo-4 calcium fluorescence, FDSS; shares compounds with MrgX1 antagonist;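 active means duplicate-averaged calcium fluorescence ratio at least three times the standard deviation of buffer wells, a nonspecific response in parental cells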
HEK293 Ca counter: MrgX1 allosteric activator counter-screen hit in parental HEK293 cells; actives 0.4% (n = 4,000); AID 624114; fluorescence ratio F(max-min)/F0 at 10 µM; parental HEK293 calcium flux, Fluo-4 fluorescence ratio; stronger effect = higher value; shares compounds with MrgX1 antagonist;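 active means calcium fluorescence ratio, averaged over duplicates, at least 3 SD of the buffer-well ratio, meaning a nonspecific response in receptor-free cells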;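 further: untransfected parental HEK293 lacking MrgX1 used as counterscreen for MrgX1 allosteric activators; fluorescence change taken during the second addition on a kinetic imager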
HEK293 Ca cntr2: MrgX1 activator counter-screen hit in parental HEK293 cells; shares compounds with MrgX1 antagonist; Fluo-4 calcium fluorescence (FDSS); stronger effect = higher value; fluorescence ratio F(max-min)/F0 at 10 µM; actives 8.7% (n = 4,000); AID 624115;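 active means calcium fluorescence ratio at least three times the spread of buffer wells, meaning a non-specific response in parental cells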
An asterisk follows results filed as active; i = inactive; x = not tested or not shown; ! = repeats disagree. Only some compounds are listed: those with a hit (about 3.5% of all), similar ones and a draw of the others.

SMILES | MrgX1 antagonist | MrgX1 allo act | RGS4 inh | RGS4 act | MrgX1 agonist | MrgX1 ant reconf | HEK293 Ca flux | HEK293 Ca counter | HEK293 Ca cntr2
CC(C)NC(=O)CC1Nc2c3ccccc3nc(=S)n2C1=O (stereo not drawn) | -5.3* | i | i | i | i | i | i | i | i
Cc1ccn2c(CNCCn3cccn3)c(C(=O)N3CCCCCC3)nc2c1 | -7.5* | i | i | i | i | i | i | i | i
O=C(CN(c1ccccn1)S(=O)(=O)c1ccc(F)cc1)Nc1ccc(F)cc1F | -5.6* | i | i | i | i | i | i | i | i
CC(C)S(=O)(=O)c1ccc(C(=O)Nc2ccc(F)cc2F)cn1 | -5.9* | i | i | i | i | i | i | i | i
CC(/C=C1\SC(=S)N(C(C(=O)O)c2ccccc2)C1=O)=C\c1ccccc1 (stereo not drawn) | -14* | i | i | -7.4* | i | i | i | i | i
Cc1ccc(S(=O)(=O)NC(C(=O)Oc2ccc3ccc(=O)oc3c2)c2ccccc2)cc1 (stereo not drawn) | i | i | i | i | i | x | x | x | x
CCOC(=O)C1CN(S(=O)(=O)c2ccc(C)cc2)c2cc(S(=O)(=O)CC)ccc2O1 (stereo not drawn) | -4.8* | i | i | i | i | i | i | i | i
CC(C)N1CSC(=S)N(Cc2ccccc2)C1 | i | i | i | i | i | x | x | x | x
O=C1c2ccccc2C(=O)N1CCOc1cccc(Br)c1 | i | i | i | i | i | x | x | x | x
CCCCN1C(=O)/C(=C/C=C2/CC(C)(C)CN2C)SC1=S | i | i | i | i | i | x | x | x | x
CCOC(=O)c1cc(N)cc([N+](=O)[O-])c1 | i | i | i | i | i | x | x | x | x
CCC(=O)NC(c1cccs1)c1ccc2cccnc2c1O (stereo not drawn) | i | i | i | i | i | x | x | x | x
O=C(CNC(=S)N(CCCN1CCOCC1)Cc1cccs1)N1CCOCC1 | i | i | i | i | i | x | x | x | x
CN(CC(=O)Nc1ccccc1C(F)(F)F)Cc1c(O)ccc2ccccc12 | i | i | i | i | i | x | x | x | x
Cc1cccc(NC(=O)CNC(=O)c2ccc3c(c2)OCO3)n1 | -9.4* | i | i | i | i | i | i | i | i
O=C(Nc1ccncc1)c1ccc(S(=O)(=O)Nc2ccccc2)cc1 | i | i | i | i | i | x | x | x | x
CCN(CC)CCN(Cc1cc2cc3c(cc2[nH]c1=O)OCCO3)C(=S)NC | i | i | i | i | i | x | x | x | x
COC(=O)c1ccccc1NC(=O)c1cc2sccc2n1C | -7.3* | i | i | i | i | 85%* | i | i | i
CC(=O)Nc1ccc(S(=O)(=O)NCC2CCC(C(=O)NC(C)c3ccccc3)CC2)cc1 (stereo not drawn) | -6* | i | i | i | i | i | i | i | i
O=C1NC(=S)N/C1=C/c1ccc2c(c1)OCO2 | i | i | i | i | i | x | x | x | x
O=C(CN(C(=O)c1csnn1)c1ccc(Cl)cc1)NC1CCCC1 | i | i | i | i | i | x | x | x | x
CC(=O)Nc1ccnc(-c2cccnc2)n1 | i | i | i | i | i | x | x | x | x
Cc1ccc(CNC(=O)NC2CCCCC2)cc1 | -5.1* | i | i | i | i | i | i | i | i

Compound activity from PubChem BioAssay.
